Hits are enriched below; roughly 8.9% of the tested compounds scored in any of these assays.
L major viab – reduces viability of Leishmania major promastigotes; resazurin fluorescence viability; inhibition, % at 10 µM; hit rate 9% among 200,000; AID 1063; in the data active = inhibition above about 50%;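 also: promastigotes grown with compound for 44 hours at 28 °C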
HSV augment – increases HSV replication in cells; HSV replication augmentation in cells, fold increase; maximum fold increase; hit rate 0.005% among 220,000; in the data active = maximum fold increase above about 1.5; tested in PC3 cells
b-catenin transl – beta-catenin nuclear translocation modulation; AID 1665; nuclear translocation activity, % at 5 µM; hit rate 0.3% among 190,000; HeLa beta-catenin nuclear translocation, immunofluorescence imaging;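 active = nuclear translocation activity above 50% at 5 µM, with a well cell count of 50 or more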;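 also: per-cell ratio of nuclear to cytoplasmic median beta-catenin stain intensity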
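Test system: HeLa cells, endogenous beta-catenin; Compound: single 5 µM dose plus 0.02–20 µM confirmation series; Times: compound exposure 24 h at 37°C; Signal: fluorescence imaging of beta-catenin antibody stain plus DAPI; Read-out: % activation, nuclear-to-cytoplasmic median beta-catenin signal ratio per cell.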
MT stabilize HCS – microtubule stabilizers in HeLa cells; HeLa tubulin immunostaining HCS, 24 h; share of cells brighter than vehicle mean+2SD; AID 2205; % tubulin-high responders, % at 10 µM; hit rate 0.83% among 200,000;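 active = plate Z-score above 3 for both tubulin-high and condensed-nucleus cell shares, with cell loss under 80%, at 10 µM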;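 also: anti alpha tubulin signal scored within the nucleus-defined area of each cell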
Dynein cargo inh – blocks dynein driven cargo transport along microtubules. 3617.4 mouse cells, GR-EGFP nuclear translocation imaging; test concentration mostly 20 µM; stimulated with dexamethasone, 1 µM; hits give low values. AID 1381. hit rate 0.47% among 220,000. z-score, hits read low;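 active = plate z-score of nuclear minus cytoplasmic receptor signal below a set negative limit, without overly bright fluorescence or cell loss, cut at about -3.5 in these data, passing the limit was not always enough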;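 also: z-score of nuclear minus cytoplasmic ring GR-EGFP intensity difference per well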
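medium = tetracycline-free induction medium containing charcoal-stripped FBS | also added = 1.0 µM final dexamethasone stimulus | schedule = 48 h induction, 1 h compound, 30 min dex at 37 °C | technique = fixed, Hoechst-stained cells imaged at 10x for EGFP | measure = GR-EGFP nuclear translocation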
Of the large screens only hits and unclear results are named; the others gave an inactive call.

CC1CCCN(S(=O)(=O)c2ccc(C(=O)Nc3nnc(-c4ccccc4Cl)o3)cc2)C1 (centres undefined)	L major viab 100.3
Cc1[nH]n(-c2ccccc2)c(=O)c1C(c1cccc([N+](=O)[O-])c1)c1c(C)[nH]n(-c2ccccc2)c1=O	none
Nc1nc(-c2ccccc2)cc(-c2ccccc2O)n1	none
Cc1ccc(OCCn2cc(C(=S)N3CCCC3)c3ccccc32)cc1C	none
Cc1ccc(C(c2nnnn2C2CCCC2)N2CCN3CCCC3C2)cc1 (centres undefined)	L major viab 87
COC(=O)C1=C(C)N(c2cccc(C)c2)C(=O)/C1=C\c1cccs1	none
Cc1cc(C)c(OCC(O)CNC(C)(C)C)c(C)c1 (centres undefined)	none
OCCN1CCN(c2nc(-c3ccccc3)c3cc(Cl)ccc3n2)CC1	none
CC1CCCCC1NC(=O)/C(C#N)=C/c1ccc(F)c(F)c1 (centres undefined)	L major viab 96 (no result: b-catenin transl)
Cc1ccc(C2(COC(=O)C(C)C)CO2)c(OC(=O)C(C)C)c1 (centres undefined)	none (no result: L major viab, MT stabilize HCS)
CC(C)C[C@H](NC(=O)NC(C)C)C(=O)O	none
CN1C(c2ccc(F)cc2)=CS/C1=C(/C#N)c1nnc(N2CCOCC2)n1-c1ccccc1	L major viab 56
Cc1ccc(NC(=S)NCc2ccccn2)cc1	L major viab 50
CCOC(=O)c1sc(Nc2cccc(Cl)c2)nc1C	none (no result: L major viab, MT stabilize HCS)
O=C1c2ccc(Oc3cccc([N+](=O)[O-])c3)cc2C(=O)N1c1ccccn1	none
O=C(Nc1ccccc1)Nc1nc(-c2ccccc2)cs1	none (no result: L major viab, MT stabilize HCS)
COC(=O)Cn1cc(/C=N/NC(=O)COc2cccc3cccnc23)c2ccccc21	none
COC(=O)c1ccccc1N=C(SC)N(C)C	none
COC(=O)c1cc(OC)c(OC)cc1NCC(=O)Nc1ccc(C)cc1	none
O=C(CNCCC1=CCCCC1)Nc1ccccc1N1CCCCC1	L major viab 97.4
CCSc1nc2c([nH]c3ccccc32)c(=O)n1C	none (no result: b-catenin transl)
CCn1cc(C(=O)NCCc2ccccc2)c(=O)c2cc(F)c(N3CCN(C)CC3)cc21	L major viab 97.2
O=C(Nc1ccccc1)N(C1=NCCC1)c1ccc(OC(F)F)cc1	none
O=C(COC(=O)/C=C/c1ccc(Br)o1)Nc1ccccc1F	none
O=C(COc1ccccc1/C=C1/NC(=O)NC1=O)Nc1ccccc1	none
CC(C)(C)NCC(O)COc1c(F)cc(Br)cc1F (centres undefined)	none
O=C(OCC#CCSc1nnc(-c2ccc(Br)cc2)o1)c1ccco1	none
COc1cccc(N2CCN(C(=O)CCCCCNc3nc(=S)[nH]c4ccccc34)CC2)c1	L major viab 74
CC1CCN(c2ccc(C(=O)Nc3ccc4c(c3)OCO4)cc2[N+](=O)[O-])CC1	L major viab 98
O=C(NN1S(=O)(=O)c2ccccc2S1(=O)=O)c1ccc(Br)cc1	none
CCOC(=O)c1c(N)sc(C(=O)Nc2ccccc2)c1C	L major viab 58.2
Cc1ccc(NC2=C(CC(=O)O)C(c3ccccc3)N(c3ccc(C)cc3)C2=O)cc1 (centres undefined)	MT stabilize HCS 12.3
CCOCCCNS(=O)(=O)c1ccc(NC(=O)CN2C(=O)c3ccccc3C2=O)cc1	none
CCOC(=O)Nc1ccc2nc(N3CCCCCC3)sc2c1	b-catenin transl 84 (no result: L major viab, MT stabilize HCS)
O=C(NCCNc1ccc([N+](=O)[O-])cc1C(F)(F)F)c1ccc(F)cc1	L major viab 56
Cc1ccc(C)c(NC(=S)NC(NC(=O)OCc2ccccc2)C(Cl)(Cl)Cl)c1 (centres undefined)	L major viab 58
CCOC(=O)N1CCN(C(=O)COc2cccc3c2CCN(Cc2ccccc2F)C3=O)CC1	L major viab 66.5
CC(NC(=S)NCCc1ccccc1)C(c1cccs1)N1CCN(Cc2ccccc2)CC1 (centres undefined)	L major viab 97
COc1ccccc1NC(=O)N1CCC(c2nc3cc(C)c(C)cc3[nH]2)CC1	MT stabilize HCS 18
c1ccc(OCCOCCN2CCc3ccccc3C2)cc1	L major viab 98
CN(C)CCCOc1cccc(Oc2ccccc2)c1	L major viab 99
Cc1ccc(S(=O)(=O)N(C)C)cc1NC(=O)CSc1ncc(C(F)(F)F)cc1Cl	L major viab 61
COc1ccc(-c2csc(NC(CO)c3nc4ccccc4n3CCCO)n2)cc1 (centres undefined)	none (no result: L major viab, b-catenin transl, MT stabilize HCS, Dynein cargo inh)
COc1cc(CN2CCCC(CO)(Cc3cccc(Cl)c3)C2)cc2c1OCO2 (centres undefined)	L major viab 73
FC(F)(F)c1cccc(NC(=S)NCc2ccccn2)c1	none
C/C(Cn1nc([N+](=O)[O-])cc1C)=N\NC(=O)c1cccc(Br)c1	L major viab 86
CCN(CC)CCOC(=O)C1(c2ccccc2)CCCC1	none (no result: b-catenin transl)
Cc1ccc(/C=N/NC(=O)c2csc3c2CCCC3)cc1	MT stabilize HCS 20
O=C(O)Cc1ccc(C(=O)c2ccc(F)cc2)s1	none
CC(=O)c1cnc2cc(-c3cccc(Br)c3)nn2c1C	none
COc1ccc(CN(C(=O)c2nsc(Cl)c2Cl)C(C(=O)NC2CCCC2)c2ccc(OC)cc2)cc1 (centres undefined)	none
Cc1cc(N2CCCCCC2)nc2ccccc12	L major viab 91
O=C(N/N=C/c1ccccn1)c1[nH]c2ccc([N+](=O)[O-])cc2c1-c1ccccc1	L major viab 98
O=C(NCc1ccco1)c1cccc(NS(=O)(=O)c2ccccc2F)c1	none
COc1cccc(C(=O)N2c3ccccc3Sc3ccccc32)c1	none
CCN(CC)C(=O)CSc1nnc(-c2ccccc2)c(-c2ccccc2)n1	none
COCCN(C(=O)CNC(=O)c1cccs1)C(C(=O)NC1CCCC1)c1cccs1 (centres undefined)	none
COc1ccc(N(C)S(=O)(=O)c2cccc(C(=O)Nc3ccc4c(c3)OCCO4)c2)cc1	none
COc1ccc(CCNC(=S)NCCc2c[nH]c3ccccc23)cc1	L major viab 91
CCOc1ccc(S(=O)(=O)N2CCN(C(=O)c3cc4c(s3)CCCC4)CC2)cc1	L major viab 78
COc1cccc(C(=O)Nc2nc(-c3ccccc3)c(-c3ccccc3)o2)c1	HSV augment inconclusive
S=c1[nH]nc(-c2cc(-c3ccccc3)n[nH]2)n1/N=C/c1ccc(Cl)c(Cl)c1	none (no result: L major viab, MT stabilize HCS)
CN(C)C(=O)CSc1cccc2cccnc12	L major viab 100.4 (no result: b-catenin transl)
COc1ccc(-c2nc(-c3cccc(C)c3)no2)cc1OC	none
O=C(NCc1ccccc1)c1ccc(C2SCC(=O)N2Cc2ccccc2)cc1 (centres undefined)	L major viab 96.6
Cc1ccc(C(=O)N[C@H](C(=O)OCC(=O)Nc2cccc(S(N)(=O)=O)c2)C(C)C)cc1	none (no result: L major viab, MT stabilize HCS)
Cc1nn(-c2ccccc2)c(N)c1C(O)(CC(=O)C(F)(F)F)C(F)(F)F (centres undefined)	none
O=C(/C=C/c1ccc([N+](=O)[O-])cc1)Nc1ncc([N+](=O)[O-])s1	L major viab 83.1
CC(=O)NCCC(=O)Nc1nc(-c2cccs2)c(-c2cccs2)s1	none

From PubChem
